Test results as given in ChEMBL document CHEMBL1145917, “Neurosteroid analogues. 9. Conformationally constrained pregnanes: structure-activity studies of 13,24-cyclo-18,21-dinorcholane analogues of the GABA modulatory and anesthetic steroids (3alpha,5alpha)- and (3alpha,5beta)-3-hydroxypregnan-20-one” (J Med Chem, 2003).

How the values were obtained:
[1] = target: T1, GABA-A receptor; alpha-1/beta-2/gamma-2 (Rattus norvegicus) (UniProt P18508+P62813+P63138); experiment: In vitro current effect against rat GABA receptor alpha-1-beta-2-gamma-2 subunits expressed in Xenopus laevis oocytes at 0.1 uM (ratio +/- compound); assay type: cell-based; details: Oocyte
Method in brief: (§1)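 Two-electrode voltage clamp at -70 mV, 2–5 days after injecting rat α1, β2 and γ2L cRNA (20–40 ng total, equal parts) into defolliculated stage V–VI oocytes held at 18 °C in ND96. Compound was co-applied with 2 μM GABA for 20 s and peak current measured. Value is the ratio of current with/without compound, from at least four oocytes.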

[2] = target: T1, GABA-A receptor; alpha-1/beta-2/gamma-2 (Rattus norvegicus); experiment: In vitro current effect against rat GABA receptor alpha-1-beta-2-gamma-2 subunits expressed in Xenopus laevis oocytes at 10 uM (ratio +/- compound); assay type: cell-based; details: Oocyte; method in brief: as §1
[3] = target: T1, GABA-A receptor; alpha-1/beta-2/gamma-2 (Rattus norvegicus); experiment: In vitro direct current effect against rat GABA receptor alpha-1-beta-2-gamma-2 subunits expressed in Xenopus laevis oocytes at 10 uM (ratio +/- compound, without GABA); assay type: cell-based; details: Oocyte
Method in brief: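 Same oocyte α1β2γ2L voltage-clamp setup at -70 mV, with peak current over 20 s applications. Compound was applied at 10 μM without GABA. Directly gated current is expressed as a ratio to the current evoked by 2 μM GABA, from at least four oocytes.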

[4] = target: T1, GABA-A receptor; alpha-1/beta-2/gamma-2 (Rattus norvegicus); experiment: In vitro current effect against rat GABA receptor alpha-1-beta-2-gamma-2 subunits expressed in Xenopus laevis oocytes at 1 uM (ratio +/- compound); assay type: cell-based; details: Oocyte; method in brief: as §1
[5] = target: GABA-A receptor; anion channel; experiment: Non-competitive displacement of [35S]TBPS from picrotoxin binding site found in heterogeneous Gamma-aminobutyric acid A receptor in rat brain membranes.; assay type: cell membranes
Method in brief: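 Rat brain membranes (washed P2, 0.5 mg/mL final protein) incubated 2 h at room temperature with 5 μM GABA, 2 nM [35S]TBPS and steroid from DMSO (final 1 nM–10 μM) in 200 mM NaCl/50 mM potassium phosphate, pH 7.4. Nonspecific binding defined with 200 μM picrotoxinin. Filtration, scintillation counting, Hill fit for IC50. Triplicate points, two or three curves per steroid.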

[6] = Loss of righting reflex in Xenopus laevis tadpole.; assay type: functional, frog; details: Amphibia, read-out: ED50 (the source's name)
Method in brief: (§2)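 Groups of 10 early pre-limb-bud X. laevis tadpoles were placed in 100 mL oxygenated Ringer's containing compound at various concentrations. Compound came from a 10 mM DMSO stock, about 0.1% DMSO final. Loss of righting and loss of swimming responses were scored. EC50 and Hill coefficient n were taken from a Hill equation fit.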

[7] = Loss of swimming behavior in Xenopus laevis tadpole.; assay type: functional, frog; details: Amphibia, read-out: ED50 (the source's name); method in brief: as §2
[8] = Hill coefficient for displacement of [35S]TBPS.; assay type: functional
Method in brief: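 Rat brain membrane P2 fraction washed three times in 200 mM NaCl / 50 mM potassium phosphate, pH 7.4. Assay used 0.5 mg/mL protein, 5 μM GABA, 2 nM [35S]TBPS and steroid at 1 nM–10 μM final (0.5% DMSO), 2 h at room temperature, then filtration and scintillation counting. Nonspecific binding was taken with 200 μM picrotoxinin. Triplicate points, 2–3 curves per steroid; Hill equation fit gives n.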

[9] = Hill coefficient for loss of swimming response.; assay type: functional; method in brief: as §2
[10] = Hill coefficient for loss of righting response.; assay type: functional; method in brief: as §2

Compound | Ratio [1] | Ratio [2] | Ratio [3] | Ratio [4] | IC50 [5] [nM] | EC50 [6] [nM] | EC50 [7] [nM] | nHill [8] | nHill [9] | nHill [10]
C[C@]12CC[C@@H](O)C[C@@H]1CC[C@H]1[C@@H]3CCC4CCC(=O)C[C@@]43CC[C@@H]12 (stereo partly drawn) | 1.39 | 6.49 | 0.32 | 1.64 | 334 | 1120 | 3580 | 1.14 | -16.7 | -1.75
C[C@]12CC[C@@H](O)C[C@@H]1CC[C@@H]1[C@@H]2CC[C@]23C(=O)CCCC2CC[C@@H]13 (stereo partly drawn) | 1.22 | 10.7 | 0.39 | 3.05 | 301 | 320 | 1730 | 1.01 | -36.5 | -1.75
C[C@]12CC[C@@H](O)C[C@@H]1CC[C@H]1[C@@H]3CCC4CC(=O)CC[C@@]43CC[C@@H]12 (stereo partly drawn) | 1.3 | 2.93 | 0.06 | 1.61 | 1440 | 2370 | – | 0.95 | – | -2.02
C[C@]12CC[C@@H](O)C[C@@H]1CC[C@@H]1[C@@H]2CC[C@]23C=CC(=O)C[C@H]2CC[C@@H]13 | 1.12 | 5.07 | -0.04 | 1.54 | 1260 | 730 | 5480 | 1 | -33.5 | -1.57
C[C@]12CC[C@@H](O)C[C@H]1CC[C@@H]1[C@@H]2CC[C@]23C(=O)C=CC[C@H]2CC[C@@H]13 | 1.36 | 21.4 | 0.2 | 3.15 | 105 | 400 | 1000 | 0.9 | -18.6 | -4.97
CC(=O)[C@H]1CC[C@H]2[C@@H]3CC[C@H]4C[C@H](O)CC[C@]4(C)[C@H]3CC[C@]12C [BREXANOLONE] | 1.26 | 9.65 | 0.37 | 3.89 | – | 420 | 5500 | 0.89 | -7.5 | -1.83
C[C@]12CC[C@@H](O)C[C@@H]1CC[C@H]1C3CCC4C(=O)C=CC[C@@]43CC[C@@H]12 (single isomer, unassigned) | 1.49 | 9.07 | 0.72 | 5.87 | 373 | 3380 | – | 1.17 | – | -2.79
C[C@]12CC[C@@H](O)C[C@H]1CC[C@H]1C3CCC4C(=O)C=CC[C@@]43CC[C@@H]12 (single isomer, unassigned) | 1.07 | 2.34 | 0.11 | 1.17 | 1570 | 2560 | 8950 | 1.15 | -19.8 | -1.59
C[C@]12CC[C@@H](O)C[C@@H]1CC[C@H]1[C@@H]3CCC4C=CC(=O)C[C@@]43CC[C@@H]12 (stereo partly drawn) | 1.59 | 16.6 | 0.35 | 5.53 | 243 | 1280 | 10000 | 0.89 | -17 | -1.16
C[C@]12CC[C@@H](O)C[C@H]1CC[C@H]1[C@@H]3CCC4CC(=O)CC[C@@]43CC[C@@H]12 (stereo partly drawn) | 0.97 | 2.65 | -0.1 | 1.11 | 3230 | 2470 | 9430 | 0.73 | -18.7 | -1.86
C[C@]12CC[C@@H](O)C[C@H]1CC[C@@H]1[C@@H]2CC[C@]23C(=O)CCCC2CC[C@@H]13 (stereo partly drawn) | 1.26 | 10.4 | 0.04 | 3.45 | 329 | 40 | 890 | 0.95 | -18.2 | -4.97
C[C@]12CC[C@@H](O)C[C@H]1CC[C@@H]1[C@@H]2CC[C@]23C=CC(=O)C[C@H]2CC[C@@H]13 | 1.87 | 4.44 | 0.26 | 1.8 | 4750 | 560 | 5480 | 0.95 | -33.5 | -1.5
C[C@]12CC[C@@H](O)C[C@@H]1CC[C@H]1[C@@H]3CCC4C(=O)CCC[C@@]43CC[C@@H]12 (stereo partly drawn) | 1.01 | 2.28 | 0 | 1.44 | 514 | 1360 | 5450 | 0.84 | -33.5 | -2.51
C[C@]12CC[C@@H](O)C[C@H]1CC[C@H]1[C@@H]3CCC4CCC(=O)C[C@@]43CC[C@@H]12 (stereo partly drawn) | 0.97 | 3.17 | 0.01 | 1.03 | 899 | 1440 | 3550 | 0.89 | -17.5 | -3.02
C[C@]12CC[C@@H](O)C[C@H]1CC[C@H]1[C@@H]3CCC4C=CC(=O)C[C@@]43CC[C@@H]12 (stereo partly drawn) | 1.07 | 4.5 | -0.02 | 1.83 | 268 | 1050 | 2720 | 0.64 | -22.1 | -16.6
C[C@]12CC[C@@H](O)C[C@H]1CC[C@H]1[C@@H]3CCC4C(=O)CCC[C@@]43CC[C@@H]12 (stereo partly drawn) | 0.93 | 1.51 | -0.25 | 1.12 | 1780 | 940 | 5480 | 1.36 | -33.5 | -1.23
C[C@]12CC[C@@H](O)C[C@@H]1CC[C@@H]1[C@@H]2CC[C@]23C(=O)C=CC[C@H]2CC[C@@H]13 | 1.98 | 9.45 | 0.07 | 8.33 | 197 | 1200 | 2660 | 1.03 | -24.2 | –
CC(=O)[C@H]1CC[C@H]2[C@@H]3CC[C@@H]4C[C@H](O)CC[C@]4(C)[C@H]3CC[C@]12C [ELTANOLONE] | 1.2 | 9.77 | 0.06 | 2.82 | – | 63 | 300 | 0.57 | -6.93 | -1.54
